{"data": "Experimental data of several laboratories", "target": "Inhibitor of nuclear factor kappa-B kinase subunit beta (IKBKB, Homo sapiens, UniProt O14920)", "technique": "competition with immobilised ligand", "One construct used (O14920 1-756)": "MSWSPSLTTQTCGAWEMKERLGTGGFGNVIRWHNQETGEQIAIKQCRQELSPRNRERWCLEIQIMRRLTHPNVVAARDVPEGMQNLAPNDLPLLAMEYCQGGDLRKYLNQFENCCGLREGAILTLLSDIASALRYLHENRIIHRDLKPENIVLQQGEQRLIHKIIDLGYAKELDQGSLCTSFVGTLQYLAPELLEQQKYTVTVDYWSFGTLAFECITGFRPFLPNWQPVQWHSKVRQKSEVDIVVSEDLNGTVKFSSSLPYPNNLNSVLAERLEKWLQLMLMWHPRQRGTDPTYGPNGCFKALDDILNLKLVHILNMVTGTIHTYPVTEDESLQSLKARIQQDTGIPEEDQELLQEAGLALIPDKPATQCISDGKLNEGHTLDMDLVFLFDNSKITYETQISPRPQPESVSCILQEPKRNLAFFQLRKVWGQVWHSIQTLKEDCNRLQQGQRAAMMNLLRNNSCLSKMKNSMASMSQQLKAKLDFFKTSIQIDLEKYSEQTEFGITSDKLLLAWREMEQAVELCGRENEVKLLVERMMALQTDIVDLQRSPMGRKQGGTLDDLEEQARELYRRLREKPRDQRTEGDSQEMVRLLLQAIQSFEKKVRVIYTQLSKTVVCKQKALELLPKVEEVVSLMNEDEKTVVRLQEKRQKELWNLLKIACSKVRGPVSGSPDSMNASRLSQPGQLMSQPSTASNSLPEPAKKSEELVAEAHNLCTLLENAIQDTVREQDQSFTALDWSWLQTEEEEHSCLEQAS", "note": "Compare with care: the assays were run in different laboratories."}
{"Structure (SMILES)": "O=C(c1ccc(Nc2ncc(Cl)c(-c3ccc(Cl)s3)n2)cc1)N1CCC(N2CCCC2)CC1", "assay": "binding", "conditions": "1 µM", "remaining binding [%]": 0.6}
{"Structure (SMILES)": "CNCc1ccccc1-c1csc([C@H](C)Nc2nc(C)nc3cc(OC)c(OC)cc23)c1", "assay": "cell-free assay", "conditions": "1 µM", "remaining binding [%]": 83}
{"Structure (SMILES)": "COc1ccnn2ncc(-c3ccnc(N(C)C)n3)c12", "assay": "binding", "conditions": "1 µM", "remaining binding [%]": 98}
{"Structure (SMILES)": "Cc1c(NC(=O)c2cc(C(N)=O)nc3cc(F)ccc23)c(C(F)(F)F)nn1Cc1ccc(C(C)(C)C)cc1", "assay": "cell-free assay", "conditions": "1 µM", "remaining binding [%]": 100}
{"Structure (SMILES)": "O=C(NCC1CCOCC1)c1n[nH]cc1NC(=O)c1c(F)cccc1F", "assay": "binding", "conditions": "1 µM", "remaining binding [%]": 92}
{"Structure (SMILES)": "O=C(c1ccc(Nc2nccc(-c3cc4ccccc4s3)n2)cc1)N1CCC(N2CCCC2)CC1", "assay": "binding", "conditions": "1 µM", "remaining binding [%]": 0.1}
{"Structure (SMILES)": "CNC(=O)Nc1ccc2c(c1)CC[C@@]21OC(=O)N(CC(=O)N(Cc2ccc(F)cc2)[C@@H](C)C(F)(F)F)C1=O", "assay": "cell-free assay", "conditions": "1 µM", "remaining binding [%]": 83}
{"Structure (SMILES)": "O=C(NCCCN1CCOCC1)c1ccc(Nc2nccc(-c3cc4ccccc4s3)n2)cc1", "assay": "binding", "conditions": "1 µM", "remaining binding [%]": 5.1}
{"Structure (SMILES)": "C[C@@]1(Cc2ccc(C#N)cc2)C(=O)N(c2cc(Cl)cc(Cl)c2)c2ncc(C(=O)NC3(c4nc(C5CCC5)no4)CC3)n21", "assay": "cell-free assay", "conditions": "1 µM", "remaining binding [%]": 100}
{"Structure (SMILES)": "N[C@@H]1CCN(c2nccc(-c3cnn4ncccc34)n2)C1", "assay": "binding", "conditions": "1 µM", "remaining binding [%]": 100}
{"Structure (SMILES)": "CS(=O)(=O)c1cc(C2(NC(=O)c3cncc4c3cnn4-c3ccc(F)cc3)CC2)ccn1", "assay": "cell-free assay", "conditions": "1 µM", "remaining binding [%]": 100}
{"Structure (SMILES)": "FC(F)(F)Oc1cccc(-c2cnc3ccc(-c4ccncc4)nn23)c1", "assay": "cell-free assay", "conditions": "5 µM", "remaining binding [%]": 56}
{"Structure (SMILES)": "CCN1CCN(Cc2ccc(C(=O)Nc3ccc(C)c(Oc4ccc5c(c4)CC(=O)N5)c3)cc2C(F)(F)F)CC1", "assay": "binding", "conditions": "1 µM", "remaining binding [%]": 100}
{"Structure (SMILES)": "CN(C)c1ncc(F)c(-c2cnn3ncccc23)n1", "assay": "binding", "conditions": "1 µM", "remaining binding [%]": 80}
{"Structure (SMILES)": "CC(C)(C)c1ccc(-c2nc(CBr)nn2-c2cccc(O)c2)cc1", "assay": "cell-free assay", "conditions": "10 µM", "remaining binding [%]": 70}
{"Structure (SMILES)": "CN(CCCC(F)(F)F)c1nccc(-c2cnn3ncccc23)n1", "assay": "binding", "conditions": "1 µM", "remaining binding [%]": 100}
{"Structure (SMILES)": "CC(=O)N1CCC(c2ccc(C(=O)NC3=NCCN3)cc2C(F)(F)F)CC1", "assay": "cell-free assay", "conditions": "1 µM", "remaining binding [%]": 85}
{"Structure (SMILES)": "C[C@@H]1CN(c2ccc3ncc(-c4ccc5[nH]nc(C6CC6)c5c4)n3n2)C[C@H](C)O1", "assay": "binding", "conditions": "0.5 µM", "remaining binding [%]": 89}
{"Structure (SMILES)": "Cc1cnn2ncc(-c3ccnc(N(C)C)n3)c2c1", "assay": "binding", "conditions": "1 µM", "remaining binding [%]": 53}
{"Structure (SMILES)": "COc1cnc(Nc2cccc(S(N)(=O)=O)c2)nc1N1CCN(c2ccccc2)C(=O)C1", "assay": "binding", "conditions": "1 µM", "remaining binding [%]": 93}
{"Structure (SMILES)": "CN(C)c1nccc(-c2cnc3ncccn23)n1", "assay": "binding", "conditions": "1 µM", "remaining binding [%]": 67}
{"Structure (SMILES)": "Nc1ncc2c(n1)-c1c([nH]c3ccc(C#CC4CC4)cc13)CCCC2", "assay": "binding", "conditions": "1 µM", "remaining binding [%]": 100}
{"Structure (SMILES)": "CCCOc1ccc([C@H]2[C@H](C(=O)O)[C@@H](c3ccc4c(c3)OCO4)CN2CC(=O)Nc2c(CC)cccc2CC)cc1", "assay": "cell-free assay", "conditions": "1 µM", "remaining binding [%]": 77}
{"Structure (SMILES)": "C[C@H]1CCN(c2nccc(-c3cnn4ncccc34)n2)C1", "assay": "binding", "conditions": "1 µM", "remaining binding [%]": 64}
{"Structure (SMILES)": "N#Cc1ccccc1CSc1nnc2c(n1)[nH]c1ccccc12", "assay": "binding", "conditions": "10 µM", "remaining binding [%]": 100}
{"Structure (SMILES)": "CN(C)c1ncnc(-c2ccc3nc(Nc4cc(CN5CCN(C(=O)CC(F)(F)F)CC5)ccn4)[nH]c3c2)c1Cl", "assay": "cell-free assay", "conditions": "1 µM", "remaining binding [%]": 80}
